# Source: PubChem (Sanford-Burnham Center for Chemical Genomics)
# DNMT1 inh – blocks human DNA methyltransferase DNMT1. P26358. DNMT1 molecular beacon, Hinp1I cleavage, fluorescence. inhibition (reported as % activation of signal), % at 10 µM. hit rate 0.83% among 360,000; in the data active means inhibition above about 50%
# STEP inh – inhibitors of human striatal-enriched phosphatase STEP. P54829. recombinant STEP, OMFP fluorogenic substrate, fluorescence. inhibition, % at 20 µM. hit rate 0.25% among 360,000. AID 588621;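 active means inhibition at 20 µM, scaled per plate between control wells, above about 37%, limit read from the data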;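 further: 0% = DMSO with enzyme and substrate and 100% = substrate only without enzyme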
#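 Material: STEP (striatal-enriched tyrosine phosphatase) enzyme, cell-free; Compound dosing: 20 µM single dose in 1% DMSO; Technique: fluorescence read at 480 nm ex / 540 nm em; Times: reaction 20 min, ambient temperature; Medium: 50 mM Bis-Tris pH 6.0 with 2.5 mM DTT and 0.005% Tween 20; Also added: OMFP at 25 µM.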
# HKDC1 inh – inhibitors of human hexokinase HKDC1. hit rate 0.16% among 340,000. AID 493160. inhibition, % at 20 µM. recombinant HKDC1, G6PDH/diaphorase resazurin coupled fluorescence;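 active means inhibition above about 35% when tested at 20 µM, limit read from the data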;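 further: plate controls were DMSO wells with enzyme for no effect and DMSO wells lacking enzyme for full effect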
#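 Assay system – recombinant HKDC1 (HK5) hexokinase enzyme, produced in-house · Input – HKDC1 at 5 µg/mL · Reagent – glucose plus 1 mM ATP as hexokinase substrates · Timing – 90 min reaction incubation at room temperature, dark · Measured by – G6PDH/diaphorase-coupled fluorescence, 1 mM NADP, 100 µM resazurin, 525/613 nm · Benchmarks – DMSO-enzyme wells negative, buffer-substituted wells positive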
# LMPTP block – blocks human LMPTP phosphatase | P24666 | recombinant LMPTP-A, OMFP fluorogenic substrate, fluorescence intensity | inhibition, % at 20 µM | hit rate 0.22% among 360,000 | AID 651560;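 active means compounds that cut the enzyme signal by at least half of the control window in the single-dose screen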;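 further: plate controls were DMSO wells with enzyme plus substrate for no effect and substrate without enzyme for full effect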
# Target sequence (P24666 whole entry, looked up): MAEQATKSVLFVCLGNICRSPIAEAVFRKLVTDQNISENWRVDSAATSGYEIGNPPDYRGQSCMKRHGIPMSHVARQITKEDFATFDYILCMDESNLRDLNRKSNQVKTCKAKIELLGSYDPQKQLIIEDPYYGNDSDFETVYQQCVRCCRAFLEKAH
#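 Assay system: LMPTP-A, protein tyrosine phosphatase of low molecular weight / Medium: pH 6.0 Bis-Tris buffer with DTT and Triton X-100 / Schedule: 50 min enzyme reaction at room temperature, protected from light / Measured by: endpoint fluorescence intensity from OMFP dephosphorylation / Read-out basis: % inhibition relative to no-enzyme and uninhibited control wells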
# Scp1 inh – blocks human Scp-1 phosphatase activity; inhibition, % at 20 µM; hit rate 0.88% among 340,000; Q9GZU7; AID 493091; Recombinant Scp1, phosphopeptide, malachite green phosphate absorbance;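 active means inhibition above about 50% at 20 µM, limit read from the data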;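 further: plate controls were DMSO wells with enzyme for no effect and wells lacking enzyme for full effect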
# Target sequence (Q9GZU7 76-261 limits assumed): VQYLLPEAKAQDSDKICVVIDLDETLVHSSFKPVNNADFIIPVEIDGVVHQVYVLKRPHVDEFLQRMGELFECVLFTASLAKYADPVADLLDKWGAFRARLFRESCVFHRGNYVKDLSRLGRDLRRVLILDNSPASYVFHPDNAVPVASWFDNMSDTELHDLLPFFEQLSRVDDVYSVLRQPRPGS
#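 Test system – truncated SCP-1 phosphatase (76-261aa) · Reagent – Phosphorylated 17-residue peptide substrate · Incubation – 45 min room-temperature reaction, 5 min colour, 30 min stabiliser · Detection – colorimetric phosphate reagent with accelerator and stabiliser, absorbance at 630 nm · Measure – % inhibition at 20 µM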
# SUMO1-SIM PPI – SUMO1-SIM interaction modulation; hit rate 0.33% among 360,000; inhibition, % at 20 µM; SUMO1 binding to a labelled peptide, TR-FRET, 1 h; AID 602429; P63165; in the data active means inhibition above about 37%
# Target sequence (P63165 whole entry, looked up): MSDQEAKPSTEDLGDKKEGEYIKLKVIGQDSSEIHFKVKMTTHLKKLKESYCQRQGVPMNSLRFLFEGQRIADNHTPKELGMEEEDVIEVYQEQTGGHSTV
# Beacon interf DR – counter-screen for DNMT1 inhibitors: spectral interference, dose response; shares compounds with DNMT1 inh; molecular beacon fluorescence; IC50, µM; 200 tested, under 10 active; AID 602382; call rule not given here
# DNMT1 inh conf – confirmation of human DNMT1 inhibitors; shares compounds with DNMT1 inh; DNMT1 molecular beacon HinP1I cleavage, fluorescence; inhibition, % at 10 µM; hit rate 8% among 2,300; AID 602385;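 active means average inhibition of at least 30% in the single-concentration confirmation test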
# DNMT1 interf – beacon fluorescence artifact counter-screen | shares compounds with DNMT1 inh | DNMT1 molecular beacon spectral interference counterscreen, fluorescence 485/520 | activation (fluorescence interference), % at 10 µM | hit rate 1% among 2,300 | AID 602387;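 active means activation of at least 30% at 10 µM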;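 further: DNMT1 catalytic domain with a HinP1I cleavage step and a FAM/dabcyl DNA beacon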
# The depositor's hits bear a star; / = no result given. The list is not random: actives were taken first. Their share in the collection is about 1.8%.
SMILES,DNMT1 inh,STEP inh,HKDC1 inh,LMPTP block,Scp1 inh,SUMO1-SIM PPI,DNMT1 inh conf,DNMT1 interf,others
NS(=O)(=O)c1ccc(CCNc2ncnc3c2c(-c2ccccc2)cn3-c2ccc(F)cc2)cc1,-12.2,-1.8,6.0,3.2,14.4,-2.0,/,/,
CC(=O)Nc1nnc(SCc2ccccc2F)s1,-0.6,0.9,-5.1,-1.3,-7.2,-0.1,/,/,
Cc1ccsc1/C=N/NC(=O)CO,0.1,2.2,-3.6,-0.7,0.7,-6.0,/,/,
O=C(O)CC/C(=C\c1ccc(N2CCCC2)c([N+](=O)[O-])c1)c1nc2ccccc2s1,-1.6,2.3,-12.2,4.7,-2.3,11.5,/,/,
CCc1ccc(NC(=O)CCc2nc3sc4c(c3c(=O)[nH]2)CCCC4)cc1,20.9,0.8,-3.4,2.3,7.0,-1.6,/,/,
CC(C)(C)OC(=O)NCc1ccc(NC(=O)c2nc[nH]c2C(=O)NCCNC(=O)c2[nH]cnc2C(=O)Nc2ccc(CNC(=O)OC(C)(C)C)cc2)cc1,64.5*,-4.0,-2.1,-3.7,4.1,0.1,0.7,-4.8,
Cc1ccc(-c2nnn(CC(=O)Nc3ccc4nn(-c5ccccc5)nc4c3)n2)o1,50.1*,-4.6,-0.7,-0.5,-2.2,9.8,0.4,0.1,
CCOc1cccc(=O)c2c(C)n(Cc3ccco3)c(C)c12,80.7*,6.5,1.2,11.0,6.9,4.0,4.4,3.6,
C=CCn1c(COc2ccc(Cl)cc2)nnc1SCC(=O)c1c(N)n(C)c(=O)n(C)c1=O,73.0*,4.3,1.0,17.4,-7.3,-2.2,4.3,1.8,
COC(=O)[C@]12CCCCC=C1N(CCc1ccc(OC)c(OC)c1)C(=O)[C@H](CC(=O)NCCC(C)C)C2,/,/,/,-2.1,/,0.1,/,/,
CCO[C@@H]1OC(C(N)=O)=C[C@H](c2ccc(C(F)(F)F)cc2)[C@H]1CCCO,70.8*,-4.1,-0.6,-1.8,-2.7,-0.6,0.7,0.5,
O=C(N/N=C/c1cccc(F)c1)c1cc(-c2ccco2)nc2ccccc12,97.3*,16.4,15.0,55.6*,81.1*,21.7,67.8*,1.6,Beacon interf DR=>99
COc1ccc(C(CNS(=O)(=O)c2ccc(NC(C)=O)c(OC)c2)N2CCCC2)cc1 (stereo not drawn),-0.2,-4.0,-5.7,-1.3,-5.2,-1.9,/,/,
CCC1CCCCN1CCCNC(=O)CCCOc1cc(=O)n(C)c2ccccc12 (stereo not drawn),6.3,-1.0,-9.7,-0.7,-5.1,1.0,/,/,
CCCc1nnc(NC(=O)CCC(=O)N2CCC(Cc3ccccc3)CC2)s1,-0.4,-0.9,0.4,1.1,2.5,5.4,/,/,
O=C1c2ccccc2CN1C(CO)Cc1ccccc1 (stereo not drawn),0.3,-5.3,-11.4,-1.5,-15.9,6.2,/,/,
CC(NC(=O)Oc1cccc2ccccc12)c1ccccc1 (stereo not drawn),-5.2,-1.6,-0.7,0.0,-9.6,-0.1,/,/,
COCCN(C(=O)COC(=O)CCc1ccccc1)c1c(N)n(Cc2ccccc2)c(=O)[nH]c1=O,1.8,-0.9,-1.9,-0.6,-4.0,8.4,/,/,
O=C(CSCc1ccccc1Br)NC1CC1,81.2*,1.8,-3.3,-0.9,-5.2,0.8,-0.4,1.3,
CCC(CO)Oc1cc(NC(=O)c2ccccc2N)c2ncn(C(C)C)c2c1 (stereo not drawn),-7.4,-3.3,14.8,-1.2,0.6,6.4,/,/,
CCOc1ccc(NC(=O)C2CCN(S(=O)(=O)CC)CC2)cc1,60.0*,0.1,-2.3,0.4,-3.7,-1.6,4.8,3.8,
Cn1c(N)c(S(=O)(=O)N2CCN(Cc3ccccc3)CC2)c(=O)n(C)c1=O,1.9,-1.3,-2.9,-1.6,0.7,0.1,/,/,
COc1ccc(N=C2NC(=O)/C(=C\C=C\c3ccco3)S2)cc1,79.7*,5.6,-0.5,32.1,25.2,23.7,3.5,-4.2,
O=C(COC(=O)c1ccccc1Oc1ccccc1)NCc1ccco1,55.3*,-2.0,1.0,-0.3,69.9*,1.5,9.7,4.3,
O=[N+]([O-])c1ccc(Cl)c(S(=O)(=O)Nc2ccc(-c3ccc(N4CCOCC4)nn3)cc2)c1,2.2,-1.1,-3.3,1.0,6.8,-27.6,/,/,
SMILES,DNMT1 inh,STEP inh,HKDC1 inh,LMPTP block,Scp1 inh,SUMO1-SIM PPI,DNMT1 inh conf,DNMT1 interf,others
Cc1cccc(NC(=O)c2nc[nH]c2C(=O)NCCCNC(=O)c2[nH]cnc2C(=O)Nc2cccc(C)c2)c1,73.1*,4.7,3.7,1.6,-0.2,5.5,1.6,-0.2,
CCOP(=O)(OCC)C(Nc1ccccc1)c1ccccc1C(F)(F)F (stereo not drawn),-9.7,-1.5,-0.6,0.2,-10.9,5.6,/,/,
CCCn1c(CCC(=O)Nc2ccccc2Cc2ccccc2)nc2cc(S(=O)(=O)N3CCOCC3)ccc21,-7.8,-4.0,-5.5,-0.4,2.9,0.1,/,/,
C=CCn1c(C)c(/C=C/c2cc[n+](C)cc2)c2ccccc21,13.8,-13.3,-0.6,5.1,10.5,-149.6,/,/,
O=S(=O)(c1ccc2c(c1)CCN2)N1CCOCC1,101.7*,-0.1,8.4,0.5,-0.7,-0.7,2.9,4.8,
COc1ccccc1OCC(=O)N1CCCC(Nc2ccc(F)c(F)c2)C1 (stereo not drawn),0.2,0.7,-1.6,-1.2,-6.0,0.9,/,/,
COc1cccc(-c2nc(CS(=O)(=O)CC(=O)Nc3ccccc3Cl)c(C)o2)c1,-4.4,-0.2,2.1,0.9,-5.2,0.9,/,/,
Cc1ccc(C(=S)N2CCCCCC2)cc1,3.3,7.5,0.2,-1.0,-2.2,9.4,/,/,
O=C(COC(=O)c1ccc(-c2nnc(-c3ccccc3)o2)cc1)c1ccccc1,53.8*,-0.3,-5.8,19.0,-5.2,3.4,0.6,0.7,
CCOC(=O)C1=C(C)c2ccccc2OC1(CC)C(=O)OCC (stereo not drawn),0.1,-0.2,11.1,0.4,-6.6,-1.8,/,/,
Cc1c(C)n2c(SCC(=O)Nc3cccc4ccccc34)nnc2[nH]c1=O,-0.4,-0.3,0.5,1.5,-0.8,4.0,/,/,
NC(=S)NN=Cc1ccc(-c2ccc(S(=O)(=O)Nc3ncccn3)cc2)o1,88.6*,3.4,9.7,12.6,2.6,33.2,11.9,-3.4,
COCCn1c(=NC(=O)c2ccc(S(=O)(=O)N3CCOCC3)cc2)sc2cc(S(N)(=O)=O)ccc21,-0.8,-0.7,1.1,1.5,-10.5,-7.1,/,/,
Cc1ccc(NC(=O)COc2ccc(/C=C3/SC(=Nc4ccccc4)N(Cc4cccnc4)C3=O)cc2)cc1,60.6*,0.4,-6.4,-0.9,6.8,-2.5,-0.6,-8.5,
CCCS(=O)(=O)N1CCCC(C(=O)Oc2ccc(OC)cc2)C1 (stereo not drawn),82.7*,0.1,-6.1,0.0,-1.8,-0.9,0.2,1.8,
